Compound activity as filed in PubChem BioAssay.
Compounds with a hit are over-represented: about 2.9% of the library has one in this group of screens.
OX1R antag-1 = antagonists of human orexin 1 receptor (OX1R); OX1R-expressing cells, FRET antagonist read-out; inhibition, % at 6.6 µM; actives 1.8% (n = 330,000); AID 485270, 2010; in the data active means inhibition mostly above about 38%, no sharp cut-off; inactive means mostly below about 40%;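 further: 0% = agonist challenge alone and 100% = reference antagonist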
Target sequence (O43613 whole entry, looked up): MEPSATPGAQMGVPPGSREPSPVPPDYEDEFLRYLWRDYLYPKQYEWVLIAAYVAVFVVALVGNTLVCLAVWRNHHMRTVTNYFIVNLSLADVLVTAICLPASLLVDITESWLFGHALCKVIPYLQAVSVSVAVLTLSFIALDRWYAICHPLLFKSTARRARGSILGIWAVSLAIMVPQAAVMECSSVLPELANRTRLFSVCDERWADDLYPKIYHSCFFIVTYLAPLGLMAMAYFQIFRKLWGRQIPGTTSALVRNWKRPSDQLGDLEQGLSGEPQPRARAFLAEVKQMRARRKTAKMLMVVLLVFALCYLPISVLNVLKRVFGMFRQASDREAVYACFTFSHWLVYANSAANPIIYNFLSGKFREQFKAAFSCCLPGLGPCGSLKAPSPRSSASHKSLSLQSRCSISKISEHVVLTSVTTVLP
OX1R antag-2 = OX1R (HCRTR1) antagonists, primary screen, fluorescence, CHO/OX1R cells, Fluo-8 calcium, orexin A | Fluo-8 calcium fluorescence | inhibition, % at 5 µM | actives 0.43% (n = 330,000) | Orexin/Hypocretin receptor type 1 (Homo sapiens), O43613;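 active means inhibition above its plate's threshold, mean inhibition of all tested compounds on the plate plus 3 SD, cut at about 37% in these data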;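 further: 0% = orexin A challenge wells and 100% = SB-334867-A antagonist wells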
M1 PAM parental = nonselective calcium activators in parental CHO-K1 cells, primary screen, counter-screen for M1 PAM project, cell-based, Fluo-8 calcium fluorescence, full deck, 1536-well | actives 0.02% (n = 360,000) | AID 602247, 2012 | activation, % at 3 µM | ATP EC20; 0% at ATP EC20, 100% at ATP max;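 active means activation above the run cutoff, the mean activation of all test compounds plus 3 SD, cut at about 40% in these data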;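 further: peak over basal fluorescence ratio in a 140 s read after ATP addition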
CHO-K1 Ca antag = nonselective inhibitor or artifact in parental CHO-K1 cells; ATP-induced calcium, Fluo-8 fluorescence; inhibition, % at 3 µM; actives 0.6% (n = 360,000); AID 602250;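 active means inhibition above a per-plate cutoff, the plate's mean sample inhibition plus 3 SD, cut at about 24% in these data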;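 further: 0% = DMSO plus EC80 ATP and 100% = DMSO alone without ATP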
M1 ag parental = counter-screen for M1 agonists: effect in parental CHO-K1 cells | actives 0.48% (n = 360,000) | Fluo-8 calcium fluorescence; scaled to maximal ATP response, vehicle zero | activation, % at 3 µM; in the data active means activation above about 15%;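 further: untransfected CHO-K1 host cells lacking M1 receptor as counterscreen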
CHO parental Ca = ATP-evoked calcium signal inhibitors, parental CHO, primary screen, counter-screen for OX1R antagonist project, cell-based, fluorescence, Fluo-8 calcium dye; inhibition, % at 5.6 µM; actives 0.63% (n = 330,000); parental CHO-K1, ATP-induced calcium, Fluo-8 fluorescence; AID 463079, 2010;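 active means inhibition above that plate's mean sample inhibition plus 3 SD, cut at about 26% in these data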;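 further: 0% = ATP-challenged DMSO wells and 100% = DMSO wells without ATP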
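Test system: untransfected parental CHO cell line. Compound: one dose, 5.6 µM nominal. Detection: intracellular calcium via Fluo-8 no-wash fluorescent dye. Measure: % inhibition. Benchmarks: ATP-challenged DMSO wells low, unchallenged DMSO wells high.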
Starred values were filed as active, the others as inactive.

Screening COc1ccc(NS(=O)(=O)c2ccc(C(=O)N(C)Cc3cccs3)cc2)cc1 returned M1 PAM parental -1, CHO-K1 Ca antag -8 and M1 ag parental 20*.
For COc1ccc(S(=O)(=O)N2CCC(C(=O)NCCC(=O)Nc3ccc(Cl)cc3)CC2)cc1 the results were OX1R antag-1 1, OX1R antag-2 -12, M1 PAM parental -20, CHO-K1 Ca antag 8, M1 ag parental 0 and CHO parental Ca 7.
For O=C(CN1CCN(CC(=O)c2ccc(Cl)cc2)CC1)c1ccc(Cl)cc1 the results were M1 PAM parental 8, CHO-K1 Ca antag -13 and M1 ag parental 1.
For CC(OC(=O)CC1CCCCC1)C(=O)Nc1ccc(F)cc1 (centres undefined) the results were OX1R antag-1 12, OX1R antag-2 -10, M1 PAM parental 7, CHO-K1 Ca antag 6, M1 ag parental 0 and CHO parental Ca -16.
`Cc1cccc(Nc2nc(-c3ccccn3)cs2)n1` gave OX1R antag-1 66*, OX1R antag-2 20, M1 PAM parental 9, CHO-K1 Ca antag -8, M1 ag parental 1 and CHO parental Ca -5.
CCOC(=O)c1ccc(N[C@@H]2CCN3C(=O)c4ccccc4[C@@H]3C[C@H]2O)cc1 was read as OX1R antag-1 23, OX1R antag-2 -18, M1 PAM parental 13, CHO-K1 Ca antag -18, M1 ag parental 1 and CHO parental Ca -18.
For CC(C(=O)NCc1ccco1)c1ccc([N+](=O)[O-])cc1 (centres undefined) the results were OX1R antag-1 18, OX1R antag-2 5, M1 PAM parental -13, CHO-K1 Ca antag 25*, M1 ag parental 0 and CHO parental Ca -3.
Screening O=C(c1ccc([N+](=O)[O-])s1)N1CCCc2ccccc21 returned OX1R antag-1 67*, OX1R antag-2 -6, M1 PAM parental 13, CHO-K1 Ca antag -8, M1 ag parental 0 and CHO parental Ca -9.
CN(C)S(=O)(=O)c1cccc(NC(=O)CNc2cccc(S(=O)(=O)N3CCCCC3)c2)c1 was read as M1 PAM parental 15, CHO-K1 Ca antag -5 and M1 ag parental 6.
`O=C(CCc1nnc(C2CCCCC2)o1)N1CCN(C2CCCCC2)CC1` gave OX1R antag-1 15, OX1R antag-2 -33, M1 PAM parental 11, CHO-K1 Ca antag -3, M1 ag parental 2 and CHO parental Ca -8.
`COc1ccc(C(=O)C2CCN(C(=O)Nc3ccc(C)cc3)CC2)cc1` gave OX1R antag-1 13, OX1R antag-2 -4, M1 PAM parental -3, CHO-K1 Ca antag 4, M1 ag parental 19* and CHO parental Ca -1.
For COc1ccccc1/C=C/C(=O)NCC(=O)N/N=C/c1ccc(C)o1 the results were OX1R antag-1 8, OX1R antag-2 -16, M1 PAM parental -6, CHO-K1 Ca antag -13, M1 ag parental 1 and CHO parental Ca -13.
COc1ccc(-n2nc3c(c2NC(=O)C(C)Oc2ccccc2)CS(=O)C3)cc1 (centres undefined) was read as OX1R antag-1 10, OX1R antag-2 -5, M1 PAM parental 11, CHO-K1 Ca antag -8, M1 ag parental 1 and CHO parental Ca 1.
`CN(C)c1ccc(-c2cc(NC=O)c3ncc(-c4ccc(F)c(Cl)c4)n3c2)cc1` gave M1 PAM parental 11, CHO-K1 Ca antag 5 and M1 ag parental 20*.
For COc1ccc(S(=O)(=O)NCCSCc2ccco2)cc1 the results were OX1R antag-1 11, OX1R antag-2 -8, M1 PAM parental -7, CHO-K1 Ca antag 28*, M1 ag parental 0 and CHO parental Ca 11.
`O=C(N/C(=C\c1ccc([N+](=O)[O-])cc1)C(=O)N1CCCCC1)c1ccc(Br)o1` gave OX1R antag-1 24, OX1R antag-2 -26, M1 PAM parental 10, CHO-K1 Ca antag -3, M1 ag parental 1 and CHO parental Ca 9.
Cc1ccc(C(=O)OCC(=O)N(Cc2ccccc2)C(C)C)cc1C was read as OX1R antag-1 36*, OX1R antag-2 9, M1 PAM parental -9, CHO-K1 Ca antag 7, M1 ag parental 0 and CHO parental Ca -26.
